Experimental data: ChEMBL document CHEMBL1138987, “Development of cyclic gamma-MSH analogues with selective hMC3R agonist and hMC3R/hMC5R antagonist activities” (J Med Chem, 2006)

Key:
Melanocortin receptor 5 [1] = molecular target: T1, Melanocortin receptor 5 (Homo sapiens, UniProt P33032); assay: Inhibitory activity against hMC5R transfected in HEK293 cells; format: cell-based
Summary of the method: (§1)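 Competition binding on whole HEK293 cells stably expressing the human receptor, seeded 48 h prior. Binding buffer was MEM, 25 mM HEPES pH 7.4, 0.2% BSA, 1,10-phenanthroline, leupeptin and bacitracin. Cells washed and lysed, then gamma counted. IC50 from nonlinear least-squares fit; mean of two experiments in triplicate.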

Melanocortin receptor 4 [2] = molecular target: T2, Melanocortin receptor 4 (Homo sapiens, UniProt P32245); assay: Inhibitory activity against hMC4R transfected in HEK293 cells; format: cell-based; summary of the method: as §1
T2 sequence (P32245 whole entry): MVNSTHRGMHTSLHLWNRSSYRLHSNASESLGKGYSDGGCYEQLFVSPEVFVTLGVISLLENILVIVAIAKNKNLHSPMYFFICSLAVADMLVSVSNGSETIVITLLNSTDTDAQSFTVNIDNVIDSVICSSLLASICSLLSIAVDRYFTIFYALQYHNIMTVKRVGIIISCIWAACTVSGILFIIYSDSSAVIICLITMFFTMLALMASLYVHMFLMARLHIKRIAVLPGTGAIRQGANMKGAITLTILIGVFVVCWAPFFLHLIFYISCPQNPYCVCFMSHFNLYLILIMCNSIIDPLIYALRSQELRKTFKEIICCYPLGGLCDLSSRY

Melanocortin receptor 3 [3] = molecular target: T3, Melanocortin receptor 3 (Homo sapiens, UniProt P41968); assay: Inhibitory activity against hMC3R transfected in HEK293 cells; format: cell-based; summary of the method: as §1
T3 sequence (P41968 whole entry): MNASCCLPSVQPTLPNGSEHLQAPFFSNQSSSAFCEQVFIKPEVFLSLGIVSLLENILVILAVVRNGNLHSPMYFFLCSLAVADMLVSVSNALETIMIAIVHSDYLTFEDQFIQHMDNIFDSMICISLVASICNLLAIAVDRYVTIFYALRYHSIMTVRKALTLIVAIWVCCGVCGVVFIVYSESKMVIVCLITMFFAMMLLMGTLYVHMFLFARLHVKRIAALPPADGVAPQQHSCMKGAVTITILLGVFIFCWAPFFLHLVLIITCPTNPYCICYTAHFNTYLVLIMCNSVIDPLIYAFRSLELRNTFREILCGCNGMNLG

Melanocortin receptor 3 [4] = molecular target: T3, Melanocortin receptor 3; assay: Activity against hMC3R transfected in HEK293 cells by intracellular cAMP accumulation; format: functional, cell-based
Summary of the method: (§2)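 HEK293 cells stably transfected with human receptor, grown to confluence in MEM with 10% FBS, seeded 48 h before assay. Cells preincubated 1 min at 37 °C in EBSS with IBMX (0.5 mM stock). Peptide added (10^-10 to 10^-5 M), 3 min at 37 °C. Stopped with ice-cold Tris/EDTA, boiled, cAMP measured by competitive binding kit. EC50 from nonlinear least-squares fit; mean of two experiments in triplicate.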

Melanocortin receptor 4 [5] = molecular target: T2, Melanocortin receptor 4; assay: Activity against hMC4R transfected in HEK293 cells by intracellular cAMP accumulation; format: functional, cell-based; summary of the method: as §2
[6] = molecular target: T4, Melanocyte-stimulating hormone receptor (Homo sapiens, UniProt Q01726); assay: Inhibitory activity against hMC1R transfected in HEK293 cells; format: cell-based; summary of the method: as §1
Target sequence in this assay (Q01726 whole entry): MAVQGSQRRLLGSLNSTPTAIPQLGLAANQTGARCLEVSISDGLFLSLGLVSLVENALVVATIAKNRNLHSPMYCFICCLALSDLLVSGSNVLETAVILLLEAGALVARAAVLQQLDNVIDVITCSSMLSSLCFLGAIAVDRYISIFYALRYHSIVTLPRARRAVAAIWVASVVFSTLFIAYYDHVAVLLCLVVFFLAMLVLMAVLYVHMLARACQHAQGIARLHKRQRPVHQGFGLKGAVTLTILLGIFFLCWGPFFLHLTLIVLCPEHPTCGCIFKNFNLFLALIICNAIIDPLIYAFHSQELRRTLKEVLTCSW

[7] = molecular target: T4, Melanocyte-stimulating hormone receptor; assay: Activity against hMC1R transfected in HEK293 cells by intracellular cAMP accumulation; format: functional, cell-based; summary of the method: as §2
Melanocortin receptor 5 [8] = molecular target: T1, Melanocortin receptor 5; assay: Activity against hMC5R transfected in HEK293 cells by intracellular cAMP accumulation; format: functional, cell-based; summary of the method: as §2

T1 sequence (P33032 whole entry): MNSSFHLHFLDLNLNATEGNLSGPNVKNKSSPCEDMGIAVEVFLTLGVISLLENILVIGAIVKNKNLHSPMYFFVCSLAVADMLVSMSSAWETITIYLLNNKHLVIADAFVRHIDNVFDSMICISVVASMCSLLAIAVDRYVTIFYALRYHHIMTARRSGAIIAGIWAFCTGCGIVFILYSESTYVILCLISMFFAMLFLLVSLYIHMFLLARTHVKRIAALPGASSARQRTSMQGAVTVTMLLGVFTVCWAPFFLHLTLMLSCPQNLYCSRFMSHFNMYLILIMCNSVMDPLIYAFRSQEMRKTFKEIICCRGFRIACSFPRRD

IC50 (Melanocortin receptor 5 [1]): 0.01 µM
IC50 (Melanocortin receptor 4 [2]): 1 µM
IC50 (Melanocortin receptor 3 [3]): 0.013 µM
%max (Melanocortin receptor 3 [4]): 0%
EC50 (Melanocortin receptor 3 [4]): > 10 µM
%max (Melanocortin receptor 4 [5]): 0%
EC50 (Melanocortin receptor 4 [5]): > 10 µM
IC50 [6]: > 10 µM
%max [7]: 0%
EC50 [7]: > 10 µM
%max (Melanocortin receptor 5 [8]): 0%
EC50 (Melanocortin receptor 5 [8]): > 10 µM
SMILES: CCCC[C@@H]1NC(=O)CC[C@@H](C(N)=O)NC(=O)[C@H](Cc2c[nH]c3ccccc23)NC(=O)[C@H](CCCN=C(N)N)NC(=O)[C@@H](Cc2ccc3ccccc3c2)NC(=O)[C@@H]2CCCN2C1=O
